Results reported in ChEMBL document CHEMBL1127590 (J Med Chem, 1994).

What was measured:
[1] = In vitro inhibitory activity against human adrenal 3-beta hydroxy-delta 5-teroid isomerase
Summary of the method: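 Microsomes were prepared from human adrenal tissue by homogenization and differential centrifugation. Inhibitor in 50% DMSO was preincubated 10 min at 37 °C in 100 mM potassium phosphate pH 7.5 with 1 mM NAD+. The reaction was started with 100 nM [3H]DHEA and quenched in ethanol after 15 min. DHEA-to-androstenedione conversion was measured by radio-HPLC.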

[2] = target: T1, 3-oxo-5-alpha-steroid 4-dehydrogenase 2 (Homo sapiens, UniProt P31213); assay: In vitro inhibitory activity against human type 2 5-alpha reductase
T1 sequence (P31213 whole entry): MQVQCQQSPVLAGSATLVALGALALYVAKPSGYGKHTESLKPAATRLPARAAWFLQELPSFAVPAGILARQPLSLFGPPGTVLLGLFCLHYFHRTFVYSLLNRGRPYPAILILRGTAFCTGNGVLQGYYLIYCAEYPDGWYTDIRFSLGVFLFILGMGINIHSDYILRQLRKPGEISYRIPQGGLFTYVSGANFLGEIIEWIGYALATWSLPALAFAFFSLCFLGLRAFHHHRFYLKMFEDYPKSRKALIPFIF

[3] = target: T2, 3-oxo-5-alpha-steroid 4-dehydrogenase 1 (Homo sapiens, UniProt P18405); assay: In vitro inhibitory activity against human type 1 5-alpha reductase
T2 sequence (P18405 whole entry): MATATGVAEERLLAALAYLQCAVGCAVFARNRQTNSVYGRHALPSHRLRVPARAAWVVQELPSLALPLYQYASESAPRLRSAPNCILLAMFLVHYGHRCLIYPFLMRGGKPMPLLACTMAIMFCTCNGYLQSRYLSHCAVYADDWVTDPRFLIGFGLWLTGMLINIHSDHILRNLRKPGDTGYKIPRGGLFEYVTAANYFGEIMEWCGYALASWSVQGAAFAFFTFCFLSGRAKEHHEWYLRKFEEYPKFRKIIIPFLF
Summary of the method: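 Used microsomes from baculovirus-infected SF-9 cells expressing recombinant human type 1 5AR, at final enzyme 0.05–5 nM. Buffer at pH 7 and 37 °C contained an NADPH-regenerating system. Inhibitor was preincubated 10 min before adding 100 nM [3H]testosterone.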

Rattus norvegicus = assay: In vivo inhibition of T stimulated prostate growth in rats was reported after oral administration at a dose 10 mg/kg/day; assay type: functional, Prostate gland
Summary of the method: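 Rats were castrated, and 7 days later dosed orally once daily for 7 days at 10 mg/kg/day in 1 part cremophor:2 parts saline:0.5% Tween 80 (8 rats/group). Testosterone (40 μg/kg sc in corn oil) was given 4 h after each dose. Ventral prostates were weighed on day 8. Weight reduction was expressed as a percent of the finasteride reduction versus T-treated vehicle controls.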

Ki [1]	IC50 [2]	Ki [3]	SMILES	Reduction (Rattus norvegicus)
50 nM			CON(C)C(=O)[C@H]1CCC2C3CNC4=CC(=O)CC[C@]4(C)C3CC[C@@]21C (stereo partly specified)	
47 nM	180 nM	4100 nM	CCC1=C2NCC3C(CC[C@@]4(C)C3CC[C@@H]4C(=O)N(CC)CC)[C@@]2(C)CCC1=O (stereo partly specified)	
22 nM	5.7 nM	1300 nM	CCN(CC)C(=O)[C@H]1CCC2C3CN(C)C4=CC(=O)C=C[C@]4(C)C3CC[C@@]21C (stereo partly specified)	
49 nM		1300 nM	CCN(CC)C(=O)[C@H]1CCC2C3CN(CC)C4=CC(=O)CC[C@]4(C)C3CC[C@@]21C (stereo partly specified)	
91 nM	8.1 nM	280 nM	CCN(CC)C(=O)[C@H]1CCC2C3CNC4=C(C)C(=O)C=C[C@]4(C)C3CC[C@@]21C (stereo partly specified)	
1500 nM	42 nM	8300 nM	CCN(CC)C(=O)[C@H]1CCC2C3CN(C#N)C4=CC(=O)CC[C@]4(C)C3CC[C@@]21C (stereo partly specified)	
80 nM	3.5 nM	5800 nM	CCN(CC)C(=O)[C@H]1CCC2C3CNC4=CC(=O)C=C[C@]4(C)C3CC[C@@]21C (stereo partly specified)	
10 nM	< 0.1 nM		CC(C)CC(=O)[C@H]1CCC2C3CNC4=CC(=O)CC[C@]4(C)C3CC[C@@]21C (stereo partly specified)	
62 nM		38 nM	CC(C)(C)N(O)C(=O)[C@H]1CCC2C3CNC4=CC(=O)CC[C@]4(C)C3CC[C@@]21C (stereo partly specified)	
95 nM	1.8 nM	14000 nM	CCN(CC)C(=O)[C@H]1CCC2C3CN=C4C=C(O)C5CC5[C@]4(C)C3CC[C@@]21C (stereo partly specified)	
18 nM		40 nM	CCN(CC)C(=O)[C@H]1CCC2C3CNC4=C(C)C(=O)CC[C@]4(C)C3CC[C@@]21C (stereo partly specified)	0%
3600 nM		7800 nM	CCCCN1CC2C(CC[C@@]3(C)C2CC[C@@H]3C(=O)N(CC)CC)[C@@]2(C)CCC(=O)C=C12 (stereo partly specified)	
27 nM		51 nM	CCN(CC)C(=O)[C@H]1CCC2C3CNC4=C(Cl)C(=O)CC[C@]4(C)C3CC[C@@]21C (stereo partly specified)	
15 nM		690 nM	CCN(CC)C(=O)[C@H]1CCC2C3CNC4=C(I)C(=O)CC[C@]4(C)C3CC[C@@]21C (stereo partly specified)	
180 nM	1500 nM	10000 nM	CCN(CC)C(=O)[C@H]1CCC2C3CN(CC(=O)O)C4=CC(=O)CC[C@]4(C)C3CC[C@@]21C (stereo partly specified)	
20 nM	0.23 nM	5 nM	CCN(CC)C(=O)[C@H]1CC[C@H]2[C@@H]3CC[C@H]4N(C)C(=O)CC[C@]4(C)[C@H]3CC[C@]12C	
34000 nM	3000 nM	40000 nM	CCN(CC)C(=O)[C@H]1CCC2C3CN(C(C)=O)C4=CC(=O)CC[C@]4(C)C3CC[C@@]21C (stereo partly specified)	
10 nM		10000 nM	CCN(CC)C(=O)[C@H]1CCC2C3CN(C)C4=CC(=O)C5CC5[C@]4(C)C3CC[C@@]21C (stereo partly specified)	
1500 nM	3.8 nM	1000 nM	CCN(CC)C(=O)[C@H]1CCC2C3CCNC4=CC(=O)CC[C@]4(C)C3CC[C@@]21C (stereo partly specified)	
510 nM	3.4 nM	3500 nM	CCN(CC)C(=O)[C@H]1CCC2C3CNC4=CC(=O)C(C)C[C@]4(C)C3CC[C@@]21C (stereo partly specified)	
11 nM		12 nM	CCCC(=O)[C@H]1CCC2C3CNC4=CC(=O)CC[C@]4(C)C3CC[C@@]21C (stereo partly specified)	
16000 nM		10000 nM	CCN(CC)C(=O)[C@H]1CCC2C3CN(Cc4ccccc4)C4=CC(=O)CC[C@]4(C)C3CC[C@@]21C (stereo partly specified)	
1100 nM	4.9 nM	3400 nM	CCN(CC)C(=O)[C@H]1CCC2C3CN(C(C)C)C4=CC(=O)CC[C@]4(C)C3CC[C@@]21C (stereo partly specified)	
60 nM			CCN(CC)C(=O)[C@H]1CCC2C3CNC4=CC(=O)CC[C@]4(C)C3CC[C@@]21C (stereo partly specified)	
7.5 nM	< 0.1 nM	1 nM	CCCCCCCCC(=O)[C@H]1CCC2C3CNC4=CC(=O)CC[C@]4(C)C3CC[C@@]21C (stereo partly specified)	
1200 nM	170 nM	10000 nM	CCN(CC)C(=O)[C@H]1CCC2C3CNC4=C(CN(C)C)C(=O)CC[C@]4(C)C3CC[C@@]21C (stereo partly specified)	
520 nM		24000 nM	CCCN1CC2C(CC[C@@]3(C)C2CC[C@@H]3C(=O)N(CC)CC)[C@@]2(C)CCC(=O)C=C12 (stereo partly specified)	
13 nM	2.1 nM	97 nM	CCN(CC)C(=O)[C@H]1CCC2C3CNC4=C(Br)C(=O)CC[C@]4(C)C3CC[C@@]21C (stereo partly specified)	
11000 nM		5900 nM	CCCCCCN1CC2C(CC[C@@]3(C)C2CC[C@@H]3C(=O)N(CC)CC)[C@@]2(C)CCC(=O)C=C12 (stereo partly specified)	
11 nM		82 nM	CCN(CC)C(=O)[C@H]1CCC2C3CN(C)C4=C(C)C(=O)CC[C@]4(C)C3CC[C@@]21C (stereo partly specified)	

Second part, the compound before the results:

SMILES	Ki [1]	IC50 [2]	Ki [3]	Reduction (Rattus norvegicus)
C[C@]12CCC(=O)C=C1NCC1C2CC[C@@]2(C)C1CC[C@@H]2C(=O)c1c(F)cccc1F (stereo partly specified)	11 nM	< 0.1 nM	39 nM	
C[C@]12CCC(=O)C=C1NCC1C2CC[C@@]2(C)C1CC[C@@H]2C(=O)c1cccc2ccccc12 (stereo partly specified)	7.8 nM	< 0.1 nM	15 nM	
C[C@]12CCC(=O)C=C1NCC1C2CC[C@@]2(C)C1CC[C@@H]2C(=O)N1CCOCC1 (stereo partly specified)	190 nM			
CC(C)(C)NC(=O)[C@H]1CC[C@H]2[C@@H]3CC=C4C=C(C(=O)O)CC[C@]4(C)[C@H]3CC[C@]12C [EPRISTERIDE]	160 nM	0.18 nM	1600 nM	
C[C@]12CCC(=O)C=C1NCC1C2CC[C@@]2(C)C1CC[C@@H]2C(=O)NN(c1ccccc1)c1ccccc1 (stereo partly specified)	160 nM			
CC(C)(C)NC(=O)[C@H]1CCC2C3CNC4=CC(=O)C=C[C@]4(C)C3CC[C@@]21C (stereo partly specified)	2200 nM	1.8 nM	2400 nM	
C[C@]12CCC(=O)C=C1NCC1C2CC[C@@]2(C)C1CC[C@@H]2C(=O)N1CCCCC1 (stereo partly specified)	110 nM		85 nM	
C[C@]12CCC(=O)C=C1NCC1C2CC[C@@]2(C)C1CC[C@@H]2C(=O)NC(c1ccccc1)(c1ccccc1)c1ccccc1 (stereo partly specified)	100 nM	< 0.1 nM		
CN1CC2C(CC[C@@]3(C)C2CC[C@@H]3C(=O)NC23CC4CC(CC(C4)C2)C3)[C@@]2(C)C=CC(=O)C=C12 (stereo partly specified)	62 nM	0.3 nM	280 nM	
CC(C)CC(=O)[C@H]1CCC2C3CNC4=C(Br)C(=O)CC[C@]4(C)C3CC[C@@]21C (stereo partly specified)	2.3 nM		3.2 nM	
C[C@]12CCC(=O)C=C1NCC1C2CC[C@@]2(C)C1CC[C@@H]2C(=O)N1CCSCC1 (stereo partly specified)	31 nM			
CC(C)c1cc(C(C)C)c(C(=O)[C@H]2CCC3C4CNC5=CC(=O)CC[C@]5(C)C4CC[C@@]32C)c(C(C)C)c1 (stereo partly specified)	1900 nM	0.5 nM	280 nM	
COC(=O)[C@H]1CCC2C3CNC4=CC(=O)CC[C@]4(C)C3CC[C@@]21C (stereo partly specified)	12 nM			
CN1CC2C(CC[C@@]3(C)C2CC[C@@H]3C(=O)NC(C)(C)C)[C@@]2(C)C=CC(=O)C=C12 (stereo partly specified)	62 nM	6.7 nM	1400 nM	
CC(C)(C)NC(=O)[C@H]1CCC2C3CN=C4C=C(O)C5CC5[C@]4(C)C3CC[C@@]21C (stereo partly specified)	300 nM	4.4 nM	49000 nM	
CC(C)(C)NC(=O)[C@H]1CCC2C3CNC4=CC(=O)CC[C@]4(C)C3CC[C@@]21C (stereo partly specified)	150 nM			
CCCN1CC2C(CC[C@@]3(C)C2CC[C@@H]3C(=O)NC(c2ccccc2)c2ccccc2)[C@@]2(C)C=CC(=O)C=C12 (stereo partly specified)	180 nM	1.3 nM	340 nM	
CC1=C2N(C)CC3C(CC[C@@]4(C)C3CC[C@@H]4C(=O)NC(C)(C)C)[C@@]2(C)CCC1=O (stereo partly specified)	23 nM		60 nM	
CC1=C2N(C)CC3C(CC[C@@]4(C)C3CC[C@@H]4C(=O)NC34CC5CC(CC(C5)C3)C4)[C@@]2(C)CCC1=O (stereo partly specified)	18 nM	0.4 nM	6.2 nM	
C[C@]12CCC(=O)C=C1NCC1C2CC[C@@]2(C)C1CC[C@@H]2C(=O)NC(C1CCCCC1)C1CCCCC1 (stereo partly specified)	4000 nM			
C[C@]12CCC(=O)C=C1NCC1C2CC[C@@]2(C)C1CC[C@@H]2C(=O)CC1CCCCC1 (stereo partly specified)	16 nM	< 0.1 nM	4 nM	
C[C@]12CCC(=O)C=C1NCC1C2CC[C@@]2(C)C1CC[C@@H]2C(=O)N1CCNCC1 (stereo partly specified)	220 nM			
C[C@]12CCC(=O)C(Br)=C1NCC1C2CC[C@@]2(C)C1CC[C@@H]2C(=O)NC12CC3CC(CC(C3)C1)C2 (stereo partly specified)	13 nM	< 0.1 nM	4.5 nM	
C[C@]12CC[C@H]3[C@@H](CNC4=CC(=O)CC[C@@]43C)[C@@H]1CC[C@@H]2C(=O)OC1[C@H]2C[C@@H]3C[C@@H](C[C@H]1C3)C2 (stereo partly specified)	180 nM	< 0.1 nM	6.9 nM	
CN1CC2C(CC[C@@]3(C)C2CC[C@@H]3C(=O)NC23CC4CC(CC(C4)C2)C3)[C@@]2(C)CCC(=O)C(Br)=C12 (stereo partly specified)	8.3 nM	1.7 nM	8.6 nM	
